Rad51 HR inh – blocks human Rad51 in homologous recombination; Q06609; hRad51 DNA strand exchange, fluorescence dequenching; inhibition, % at 10 µM; 200,000 tested, 0.085% active; AID 1385;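 active = inhibition above 40% at the single screening dose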;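 note: 0% = DMSO control wells and 100% = blanks with heterologous ssDNA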
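Material: hRad51 filaments on single-stranded DNA; Reagent: Donor/quencher-labelled 47-bp dsDNA substrate; Compound: 10 µM final, single point; Schedule: 37 °C 15-min filament assembly, 30-min compound preincubation, 15-min exchange; Technique: FRET fluorescence, excitation 485 nm, emission 520 nm; Benchmarks: control wells and blank wells on each plate.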
PMI act hi M6P – increases human PMI activity with near-saturating mannose 6-phosphate; P34949; coupled PMI enzyme assay, resazurin fluorescence, 20 min; stronger effect = higher value; 1 = untreated enzyme, 0 = substrate-free blank; activation factor at 20 µM; 190,000 tested, 0.34% active; AID 1216;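 active = activation factor of 2 or more at 20 µM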
Target sequence (P34949 whole entry, looked up): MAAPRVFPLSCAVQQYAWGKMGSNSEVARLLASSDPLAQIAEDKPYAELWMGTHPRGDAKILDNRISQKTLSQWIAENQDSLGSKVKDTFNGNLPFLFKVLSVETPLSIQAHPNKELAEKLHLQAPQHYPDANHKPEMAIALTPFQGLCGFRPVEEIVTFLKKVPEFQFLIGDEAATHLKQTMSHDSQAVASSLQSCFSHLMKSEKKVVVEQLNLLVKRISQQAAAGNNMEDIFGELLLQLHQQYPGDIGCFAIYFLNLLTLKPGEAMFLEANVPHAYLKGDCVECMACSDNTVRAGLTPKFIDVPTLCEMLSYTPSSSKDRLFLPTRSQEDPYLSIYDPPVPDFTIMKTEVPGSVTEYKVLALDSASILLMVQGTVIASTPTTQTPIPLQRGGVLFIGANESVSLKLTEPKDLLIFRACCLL
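Test system: human PMI in coupled enzyme assay; Input: PMI at 15 ng/mL final; Medium: HEPES buffer, pH 7.4; Schedule: 20 min incubation at room temperature; Technique: resorufin fluorescence at Ex 544/Em 590 nm; Compound: 20 µM single dose; Probe or stimulus: Near-saturating mannose-6-phosphate, 1.0 mM.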
PMI act – phosphomannose isomerase (human) activation. P34949. purified human PMI, coupled resazurin fluorescence, 20 min; stronger effect = higher value; 1 = vehicle control, 0 substrate-free wells. activation factor at 20 µM. 190,000 tested, 0.005% active. AID 1214;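 active = activation factor of 2 or more at 20 µM, relative to plate controls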
Calpain2 inh – inhibitors of pig calpain II | purified calpain II, fluorogenic peptide substrate, 30 min | inhibition, % at 16 µM | 220,000 tested, 0.37% active;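 active = inhibition above about 50%, limit read from the data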
HMGR II inh – inhibitors of class II HMG-CoA reductase from Enterococcus faecalis; purified E. faecalis HMGR, NADPH absorbance 340 nm kinetic; inhibition, % at 10 µM; 190,000 tested, 0.41% active;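 active = inhibition above a set limit, the median over all tested compounds plus 3 SD, cut at about 9.5% in these data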;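 note: enzyme runs in reverse so mevalonate oxidation gives rising NADPH absorbance; 0% = complete reaction with DMSO and 100% = background rate lacking mevalonate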
Numbers without * were called inactive; i = inactive; nt = no result given; ! = not active in a repeat. Compounds with a hit are over-represented: about 1.1% of the library has one in this group of screens.

SMILES | Rad51 HR inh | PMI act hi M6P | PMI act | Calpain2 inh | HMGR II inh
O=C(NC(=S)NCCc1ccccn1)c1ccco1 | -2 | 1 | 1 | -8 | 1
CCOc1ccc(C2CC(c3c(O)c4ccccc4oc3=O)=NN2c2ccccc2)cc1OC (stereo not given) | i | 2.6* | 1.6 | -246 | -6
CCN(CC)c1ccc(C(=O)NC(=S)Nc2cc(S(=O)(=O)N3CCOCC3)ccc2-n2cncn2)cc1 | -4 | 1 | 1.1 | 58* | -6
Cc1ccc(CNC(=O)C(CCC(N)=O)NC(=O)OCc2ccccc2)cc1 (stereo not given) | 2 | 1 | 1.1 | -14 | -2
O=[N+]([O-])c1ccc(Nc2ccccc2)nc1 | 10 | 1 | 1 | 10 | -6
CN(Cc1nc(-c2cnccn2)no1)C1CC(C)(C)NC(C)(C)C1 | 4 | 0.9 | 0.9 | -27 | 18*
COc1ccc(CN2CN(S(=O)(=O)c3ccccc3)c3nc4ccccc4nc32)cc1 | -11 | nt | nt | -1 | nt
COc1cc(C(=O)Nc2ccc(-n3cnnn3)c(C)c2)cc(OC)c1OC | 2 | 1 | 1 | 6 | 3
COc1ccc(OC)c(C2=Nn3c(nnc3-c3ccco3)SC2)c1 | 7 | 1 | 1.1 | 5 | -4
CCOc1ccc(-c2nc3ccccc3c(=O)o2)cc1 | nt | 1 | 1 | -33 | 12*
Cc1nc(-c2ccc(S(=O)(=O)Nc3ccc(Br)cc3Cl)s2)cs1 | nt | nt | nt | 63* | nt
O=C(Nc1ccc(S(=O)(=O)NC2=NCCCCC2)cc1)C1COc2ccccc2O1 (stereo not given) | 41* | nt | nt | -13 | nt
O=C(CN1C(=O)NC2(CCSC2)C1=O)N1CCN(c2ccc(F)cc2)CC1 (stereo not given) | 5 | 2.1* | 1.6 | nt | nt
CCCCNC(=O)c1ccccc1C(=O)NCCCC | -13 | 1 | 1 | 91* | -5
CC1(C)Nc2ccccc2N(CCC(=O)N2CCOCC2)C1=O | 8 | 1 | 1.1 | -24 | -3
CC(C)c1ccc(C(=O)NC(=S)NCc2cccnc2)cc1 | -11 | 1 | 1 | 53* | -5
CCn1nc(C(=O)OCC(=O)c2c[nH]c3ccccc23)c2ccccc2c1=O | -7 | 1 | 1 | 56* | 3
C(=N\Nc1ccccc1)/c1ccc(N2CCOCC2)cc1 | -3 | 2.2* | 1.3 | -28 | -9
COc1ccc(C(=O)CNc2ccc(C)cc2C)cc1 | 6 | nt | nt | -3 | nt
COc1ccc(OCCCC(=O)Nc2cc([N+](=O)[O-])ccc2C)cc1 | 0 | 1 | 1 | -11 | 1
COc1ccc(C(=O)N(C)c2c(C)n(C)n(-c3ccccc3)c2=O)cc1OC | -3 | 1 | 1 | 70* | -8
CS(=O)(=O)N1CCN(C(=O)c2ccc(Cl)s2)CC1 | 43* | 1 | 1 | -9 | -2
CSCc1cc(N2CCOCC2)nc(SCc2ccc(Cl)c(Cl)c2)n1 | 3 | 2* | 1.2 | -14 | 1
C#CCNC(=O)C1=C[C@H](c2csc3ccccc23)C[C@H](OCCCCO)O1 | 9 | 0.7 | 0.8 | -16 | 1
COc1ccc(S(=O)(=O)N2CCC(NC(=O)OCc3c(Cl)cccc3Cl)CC2)cc1 | -11 | 0.8 | 0.9 | 65* | -4
SMILES | Rad51 HR inh | PMI act hi M6P | PMI act | Calpain2 inh | HMGR II inh
Cc1ccc(NC(=O)CSc2nsc(SCC(=O)Nc3ccc(C)cc3C)c2C#N)c(C)c1 | -6 | 1 | 0.9 | 51* | 0
CN1CCN(S(=O)C23CC4CC(CC(C4)C2)C3)CC1 (stereo not given) | -4 | 0.9 | 1.1 | -11 | 0
COc1ccc(-c2csc(CCN3N=C(C)CC3=O)n2)cc1 | 5 | 2.1* | 1.6 | -27 | -1
O=C(CCCN1C(=O)c2ccccc2C1=O)Nc1nnc(C2CC2)s1 | 2 | 1.1 | 1.1 | -11 | -4
Cc1cccc(N=C2NC(=O)/C(=C\c3cccs3)S2)c1 | 5 | 1.1 | 1.1 | 17 | -5
COC(=O)c1oc(-c2ccc(Cl)cc2)nc1C | -7 | 1.1 | 1.1 | 15 | -5
Cc1ccc(/C=C2\SC(N3CCN(C(c4ccccc4)c4ccccc4)CC3)=NC2=O)o1 | 2 | 0.6 | 0.9 | -91 | -4
CCCCCCCCCCCCCCCCn1cc[n+](C)c1 | 11 | 1.1 | 1.1 | 54*! | -6
Cc1nc(SCCO)c([N+](=O)[O-])[nH]1 | -1 | nt | nt | -10 | nt
